ChEMBL document CHEMBL1125832, “Synthesis and dopaminergic activity of 3-substituted 1-(aminomethyl)-3,4-dihydro-5,6-dihydroxy-1H-2-benzopyrans: characterization of an auxiliary binding region in the D1 receptor” (J Med Chem, 1991)

Columns and labels:
[1] = biological target: Beta-1 adrenergic receptor (Rattus norvegicus, UniProt P18090); experiment: Binding affinity towards beta-1 adrenergic receptor using [3H]iodocyanopindolol as radioligand in competitive binding assay; details: in the assay text read “[125I]iodocyanopindolol” for “[3H]iodocyanopindolol”
Sequence of Beta-1 adrenergic receptor (P18090 whole entry): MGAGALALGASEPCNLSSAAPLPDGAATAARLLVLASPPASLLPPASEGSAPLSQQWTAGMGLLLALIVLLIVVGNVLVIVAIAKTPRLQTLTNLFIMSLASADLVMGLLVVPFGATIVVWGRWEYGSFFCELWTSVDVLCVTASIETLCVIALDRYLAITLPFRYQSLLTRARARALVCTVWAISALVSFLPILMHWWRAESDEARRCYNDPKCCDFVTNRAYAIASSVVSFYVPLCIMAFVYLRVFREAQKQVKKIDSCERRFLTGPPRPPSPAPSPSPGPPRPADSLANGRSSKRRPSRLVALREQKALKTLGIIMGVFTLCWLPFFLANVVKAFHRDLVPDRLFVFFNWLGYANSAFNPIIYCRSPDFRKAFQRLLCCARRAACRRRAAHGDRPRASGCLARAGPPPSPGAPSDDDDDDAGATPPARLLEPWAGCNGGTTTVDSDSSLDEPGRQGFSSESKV
Summary of the method: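 β-adrenergic sites in rat striatal membranes. Label [125I]iodocyanopindolol at 50 pM final; nonspecific binding with 10 μM propranolol. Incubated 1 h at 37 °C, then filtered. Ki via Cheng-Prusoff.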

[2] = biological target: T1, Adrenergic receptor alpha-1 (Rattus norvegicus, UniProt P15823+P23944+P43140); experiment: Binding affinity towards alpha-1 adrenergic receptor using [3H]prazosin as radioligand in competitive binding assay; assay type: protein assay
T1 sequence (P15823 whole entry): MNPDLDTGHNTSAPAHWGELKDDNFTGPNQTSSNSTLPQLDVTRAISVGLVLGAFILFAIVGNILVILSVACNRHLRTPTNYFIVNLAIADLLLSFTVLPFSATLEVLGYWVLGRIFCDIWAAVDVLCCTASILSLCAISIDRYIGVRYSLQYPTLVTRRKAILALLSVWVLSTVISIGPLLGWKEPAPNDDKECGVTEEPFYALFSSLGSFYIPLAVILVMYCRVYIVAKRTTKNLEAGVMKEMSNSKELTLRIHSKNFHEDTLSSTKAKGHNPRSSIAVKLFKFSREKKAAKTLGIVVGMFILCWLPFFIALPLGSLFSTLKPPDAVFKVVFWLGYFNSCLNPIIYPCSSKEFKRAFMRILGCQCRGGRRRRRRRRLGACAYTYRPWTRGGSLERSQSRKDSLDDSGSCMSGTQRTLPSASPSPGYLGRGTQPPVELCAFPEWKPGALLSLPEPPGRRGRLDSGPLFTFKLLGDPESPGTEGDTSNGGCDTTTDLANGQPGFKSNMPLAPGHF
T1 sequence (P23944 whole entry): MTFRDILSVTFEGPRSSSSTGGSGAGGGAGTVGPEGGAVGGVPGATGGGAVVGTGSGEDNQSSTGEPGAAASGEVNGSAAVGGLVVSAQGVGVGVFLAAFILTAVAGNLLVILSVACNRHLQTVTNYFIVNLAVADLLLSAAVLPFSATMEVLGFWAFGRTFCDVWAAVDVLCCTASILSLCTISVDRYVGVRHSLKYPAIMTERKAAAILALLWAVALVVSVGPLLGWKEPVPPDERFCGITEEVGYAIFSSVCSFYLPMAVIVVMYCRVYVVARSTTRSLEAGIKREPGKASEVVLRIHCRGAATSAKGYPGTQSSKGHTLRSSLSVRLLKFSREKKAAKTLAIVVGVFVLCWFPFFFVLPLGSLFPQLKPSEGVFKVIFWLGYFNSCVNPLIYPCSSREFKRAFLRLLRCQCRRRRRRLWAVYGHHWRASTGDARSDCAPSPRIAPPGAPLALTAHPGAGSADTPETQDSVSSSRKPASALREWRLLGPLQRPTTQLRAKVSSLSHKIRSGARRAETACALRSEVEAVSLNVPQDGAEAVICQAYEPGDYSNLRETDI
T1 sequence (P43140 whole entry): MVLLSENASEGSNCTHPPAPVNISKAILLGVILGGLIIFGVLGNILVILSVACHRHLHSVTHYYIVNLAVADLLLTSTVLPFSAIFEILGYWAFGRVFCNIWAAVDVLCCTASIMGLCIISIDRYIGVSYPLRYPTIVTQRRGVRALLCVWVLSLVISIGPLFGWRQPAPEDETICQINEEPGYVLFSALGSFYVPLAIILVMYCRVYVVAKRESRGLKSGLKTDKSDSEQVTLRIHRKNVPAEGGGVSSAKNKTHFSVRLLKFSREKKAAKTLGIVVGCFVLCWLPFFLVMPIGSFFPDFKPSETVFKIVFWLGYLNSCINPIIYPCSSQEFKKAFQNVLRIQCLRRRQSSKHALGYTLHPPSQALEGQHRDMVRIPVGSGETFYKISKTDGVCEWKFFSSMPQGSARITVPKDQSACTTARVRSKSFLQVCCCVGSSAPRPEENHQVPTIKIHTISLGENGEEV
Summary of the method: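 Frozen rat cortex membranes (300g then 48000g spins) in Tris pH 7.4 buffer with salts and ascorbate. [3H]prazosin at 1.0 nM final; nonspecific binding with 10 μM phentolamine. Incubated 45 min at 37 °C, then filtered. Ki via Cheng-Prusoff.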

Row | Ki [1] | Ki [2] | Compound
1 | > 10 µM | > 10 µM | C=CCNC[C@@H]1OC(C2CCCCC2)Cc2c1ccc(O)c2O (some centres not stated)
2 | > 10 µM | > 10 µM | CC(C)(C)C1Cc2c(ccc(O)c2O)[C@H](CN)O1 (some centres not stated)
3 | > 10 µM | 6.06 µM | NC[C@H]1O[C@@H](c2ccccc2)Cc2c1ccc(O)c2O
4 | > 10 µM | 10.8 µM | NC[C@@H]1OC(c2ccccc2)Cc2c1ccc(O)c2O (some centres not stated)
5 | > 10 µM | > 10 µM | NC[C@@H]1O[C@H](c2ccccc2)Cc2c1ccc(O)c2O
6 | > 10 µM | > 10 µM | NC[C@@H]1OC(C2CCCCC2)Cc2c1ccc(O)c2O (some centres not stated)
